Laboratory results as given in ChEMBL document CHEMBL5608261, “Pharmacophore Establishment and Optimization of Saturated 1,6-Naphthyridine-Fused Quinazolinones that Inhibit Meningoencephalitis-Causing Naegleria fowleri” (J Med Chem, 2024).

Experiments:
[1] = test system: SH-SY5Y; test: Cytotoxicity against human SH-SY5Y cells assessed as reduction in cell viability incubated for 72 hrs by CellTiter-Glo assay; type: toxicity, cell-based; settings: sh-sy5y, 72 h
Outline: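 SH-SY5Y cells at 2000 per well attached overnight at 37 °C. Compound from 20 mM DMSO stocks was added in triplicate as a dose series starting at 20 μM, with doxorubicin as positive control.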

[2] = test system: Naegleria fowleri; test: Anti-ameobic activity against Naegleria fowleri Nf69 (ATCC 30215) trophozoites assessed as inhibition of amoeba growth incubated for 48 hrs by CellTiter-Glo assay; type: functional, organism-based
Outline: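 Axenic Nf69 trophozoites were seeded at 1 × 10^4 cells/mL in Nelson's complete medium with 10% heat-inactivated FBS. Compound was added at 20 to 0.375 μM (lower ranges for very potent compounds), with vehicle controls, for 48 h at 37 °C and 5% CO2. CellTiter-Glo luminescence gave % growth inhibition versus controls, and triplicate means were fitted to dose–response curves for EC50.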

[3] = Selectivity index, ratio of CC50 for cytotoxicity against human SH-SY5Y cells to EC50 for anti-amoebic activity against Naegleria fowleri Nf69 (ATCC 30215) assessed as inhibition of amoeba growth; type: toxicity, cell-based; settings: for selectivity ratio: SH-SY5Y cells, read-out: Ratio CC50/EC50
[4] = Metabolic stability in CD-1 mouse liver microsomes assessed as half-life incubated for 60 mins by LC-MS/MS analysis; type: ADME, Microsome; settings: 1 h
Outline: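 Half-life measured in CD-1 mouse liver microsomes with NADPH over a 60 min exposure.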

[5] = Naegleria fowleri, Nf69 (ATCC 30215), 48 h

SMILES | CC50 [1] [µM] | EC50 [2, 5] [µM] | also measured
COc1cc2nc3n(c(=O)c2cc1Cl)CC[C@@H]1[C@@H]3CCCN1CC(C)C | > 20 |  | EC50 [2]: 0.62 µM; Ratio CC50/EC50 [3]: > 32.3
CN1CCC[C@H]2c3nc4ccc(C(F)(F)F)cc4c(=O)n3CC[C@@H]21 |  | 4.3 | selectivity ratio [3]: > 4.7
CN1CCC[C@H]2c3nc4ccc(Cl)cc4c(=O)n3CC[C@@H]21 |  | 4 | selectivity ratio [3]: > 5
CN1CCC[C@H]2c3nc4cc(Cl)c(Cl)cc4c(=O)n3CC[C@@H]21 |  | 2.6 | selectivity ratio [3]: > 7.7
COc1cc2nc3n(c(=O)c2cc1Cl)CC[C@@H]1[C@@H]3CCCN1CC(C)C (racemic) | 1.8 |  | EC50 [2]: 0.17 µM; Ratio CC50/EC50 [3]: 10.6
Cc1ccc2nc3n(c(=O)c2c1)CC[C@@H]1[C@@H]3CCCN1C (racemic) |  | 3.1 | 
Cc1cccc2nc3n(c(=O)c12)CC[C@@H]1[C@@H]3CCCN1C (racemic) | > 20 | > 10 | 
CN1CCC[C@H]2c3nc4cccc(Cl)c4c(=O)n3CC[C@H]21 (racemic) |  | > 10 | 
CN1CCC[C@H]2c3nc4cc(Cl)c(C(F)(F)F)cc4c(=O)n3CC[C@H]21 (racemic) | > 20 | 0.27 | 
CN(C)CC(=O)N1CCC[C@@H]2c3nc4cc(Cl)c(Cl)cc4c(=O)n3CC[C@H]21 (racemic) | > 20 | 0.72 | 
O=C(N1CCOCC1)N1CCC[C@@H]2c3nc4cc(Cl)c(Cl)cc4c(=O)n3CC[C@H]21 (racemic) | > 20 | > 10 | 
COc1cc2nc3n(c(=O)c2cc1Cl)CC[C@@H]1[C@@H]3CCCN1C (racemic) | > 20 | 0.43 | 
O=c1c2cc(Cl)c(Cl)cc2nc2n1CC[C@@H]1[C@@H]2CCCN1Cc1cnccn1 (racemic) | > 20 | 0.05 | 
O=C(C1CCOCC1)N1CCC[C@@H]2c3nc4cc(Cl)c(Cl)cc4c(=O)n3CC[C@H]21 (racemic) | > 20 | > 10 | 
CC(C)N1CCC[C@@H]2c3nc4cc(Cl)c(Cl)cc4c(=O)n3CC[C@H]21 (racemic) | > 20 | 0.04 | t1/2 [4]: 41.1 min
CN1CCC[C@@H]2c3nc4cc(F)ccc4c(=O)n3CC[C@H]21 (racemic) | > 20 | > 10 | 
COc1ccc2c(=O)n3c(nc2c1)[C@@H]1CCCN(C)[C@@H]1CC3 (racemic) |  | 1.8 | 
CN1CCC[C@H]2c3nc4cc(Cl)c(Cl)cc4c(=O)n3CC[C@H]21 (racemic) |  | 0.26 | 
Cc1ccc2nc3n(c(=O)c2c1)CC[C@@H]1[C@H]3CCCN1C (racemic) | > 20 | 2.8 | 

SMILES | CC50 [1] [µM] | EC50 [2, 5] [µM] | also measured
O=c1c2cc(Cl)c(Cl)cc2nc2n1CC[C@H]1NCCC[C@H]21 (racemic) | > 20 | 1.6 | 
CN1CCC[C@@H]2c3nc4cc(Cl)ccc4c(=O)n3CC[C@H]21 (racemic) | > 20 | 6 | 
COc1cc(Cl)cc2c(=O)n3c(nc12)[C@H]1CCCN(C)[C@@H]1CC3 (racemic) | > 20 | > 10 | 
COc1cc2nc3n(c(=O)c2cc1C#N)CC[C@@H]1[C@@H]3CCCN1C (racemic) | > 20 | 3.8 | 
O=c1c2cc(Cl)c(Cl)cc2nc2n1CC[C@@H]1[C@@H]2CCCN1Cc1ccccn1 (racemic) | > 20 | 2.53 | 
COc1ccc2nc3n(c(=O)c2c1)CC[C@@H]1[C@H]3CCCN1C (racemic) | > 20 | > 10 | 
CN1CCC[C@@H]2c3nc4cnccc4c(=O)n3CC[C@H]21 (racemic) |  | > 10 | 
Cc1cccc2nc3n(c(=O)c12)CC[C@@H]1[C@H]3CCCN1C (racemic) |  | > 10 | 
COc1ccc2nc3n(c(=O)c2c1)CC[C@@H]1[C@@H]3CCCN1C (racemic) |  | 7.3 | 
O=c1c2cc(Cl)c(Cl)cc2nc2n1CC[C@@H]1[C@@H]2CCCN1Cc1ccncc1 (racemic) | > 20 | 0.48 | 
CN1CCC[C@@H]2c3nc4cc(-c5ccccc5)c(Cl)cc4c(=O)n3CC[C@H]21 (racemic) | 9.4 | 2.1 | 
COc1cc(Cl)cc2c(=O)n3c(nc12)[C@@H]1CCCN(C)[C@@H]1CC3 (racemic) |  | > 10 | 
COc1cc2nc3n(c(=O)c2cc1Cl)CC[C@@H]1[C@H]3CCCN1C (racemic) |  | 0.38 | 
CN1CCC[C@@H]2c3nc4cc(C(F)(F)F)ccc4c(=O)n3CC[C@H]21 (racemic) |  | 0.99 | 
CN1CCC[C@H]2c3nc4cnccc4c(=O)n3CC[C@H]21 (racemic) |  | > 10 | 
CN1CCC[C@H]2c3nc4cc(F)ccc4c(=O)n3CC[C@H]21 (racemic) |  | > 10 | 
CN1CCC[C@@H]2c3nc4cccc(Cl)c4c(=O)n3CC[C@H]21 (racemic) | > 20 | > 10 | 
CN1CCC[C@H]2c3nc4ccc(C#N)cc4c(=O)n3CC[C@H]21 (racemic) | > 20 | 2.1 | 
CN1CCC[C@@H]2c3nc4cc(Cl)c(C(F)(F)F)cc4c(=O)n3CC[C@H]21 (racemic) |  | 0.34 | 

SMILES | CC50 [1] [µM] | EC50 [2, 5] [µM] | also measured
CC(C)CN1CCC[C@@H]2c3nc4cc(Cl)c(Cl)cc4c(=O)n3CC[C@H]21 (racemic) | > 20 | 0.007 | t1/2 [4]: 19.7 min
O=c1c2cc(Cl)c(Cl)cc2nc2n1CC[C@@H]1[C@@H]2CCCN1Cc1ccccc1 (racemic) | > 20 | 0.72 | 
CN1CCC[C@H]2c3nc4ccc(Cl)cc4c(=O)n3CC[C@H]21 (racemic) |  | 2.2 | 
CN1CCC[C@@H]2c3nc4ccc(C#N)cc4c(=O)n3CC[C@H]21 (racemic) |  | 0.67 | 
CN(C)C(=O)CN1CCC[C@@H]2c3nc4cc(Cl)c(Cl)cc4c(=O)n3CC[C@H]21 (racemic) | > 20 | 0.3 | 
CN1CCC[C@H]2c3nc4ccc(C(F)(F)F)cc4c(=O)n3CC[C@H]21 (racemic) |  | 0.95 | 
CN1CCC[C@H]2c3nc4cc(C(F)(F)F)ccc4c(=O)n3CC[C@H]21 (racemic) | > 20 | 6.9 | 
O=C(c1ccccc1)N1CCC[C@@H]2c3nc4cc(Cl)c(Cl)cc4c(=O)n3CC[C@H]21 (racemic) | > 20 | > 10 | 
CN1CCC[C@@H]2c3nc4ccc(F)cc4c(=O)n3CC[C@H]21 (racemic) | > 20 | > 10 | 
CN(C)CCN1CCC[C@@H]2c3nc4cc(Cl)c(Cl)cc4c(=O)n3CC[C@H]21 (racemic) | 8 | 0.18 | selectivity ratio [3]: 44
CN1CCC[C@@H]2c3nc4ccccc4c(=O)n3CC[C@H]21 (racemic) | > 20 | > 10 | 
CN1CCC[C@H]2c3nc4cc(-c5ccccc5)c(Cl)cc4c(=O)n3CC[C@H]21 (racemic) | > 20 | 3.4 | 
CN1CCC[C@H]2c3nc4ccccc4c(=O)n3CC[C@H]21 (racemic) |  | > 10 | 
CC(C)(C)C(=O)N1CCC[C@@H]2c3nc4cc(Cl)c(Cl)cc4c(=O)n3CC[C@H]21 (racemic) | > 20 | > 10 | 
CN1CCC[C@H]2c3nc4cc(Cl)ccc4c(=O)n3CC[C@H]21 (racemic) |  | > 10 | 
COc1ccc2c(=O)n3c(nc2c1)[C@H]1CCCN(C)[C@@H]1CC3 (racemic) | > 20 | 1.5 | 
CC(C)NCCN1CCC[C@@H]2c3nc4cc(Cl)c(Cl)cc4c(=O)n3CC[C@H]21 (racemic) | 6.4 | 0.13 | selectivity ratio [3]: 49
CN1CCC[C@H]2c3nc4ccc(F)cc4c(=O)n3CC[C@H]21 (racemic) |  | > 10 | 
